A word on the IC50: it is the concentration at which inhibition is half-maximal.

We go through three compounds from ChEMBL document CHEMBL4219214, “Callyspongiamides A and B, sterol O-acyltransferase inhibitors, from the Indonesian marine sponge Callyspongia sp” (Bioorg Med Chem Lett, 2018).

Data set [1] concerns CHO. The experiment in a line: Effect on cell morphology in CHO cells expressing African green monkey SOAT2 up to 21 to 23 uM. It is filed as ADME, cell-based, Cricetulus griseus. The note with it: chinese hamster.
The test system of data set [2] is CHO. The experiment in a line: Effect on cell morphology in CHO cells expressing African green monkey SOAT1 up to 21 to 23 uM. It is filed as ADME, cell-based, Cricetulus griseus. Particulars: chinese hamster.
For data set [3], the target named is T1, Sterol O-acyltransferase 1 (Chlorocebus aethiops, UniProt O77760).
T1 sequence (O77760 whole entry): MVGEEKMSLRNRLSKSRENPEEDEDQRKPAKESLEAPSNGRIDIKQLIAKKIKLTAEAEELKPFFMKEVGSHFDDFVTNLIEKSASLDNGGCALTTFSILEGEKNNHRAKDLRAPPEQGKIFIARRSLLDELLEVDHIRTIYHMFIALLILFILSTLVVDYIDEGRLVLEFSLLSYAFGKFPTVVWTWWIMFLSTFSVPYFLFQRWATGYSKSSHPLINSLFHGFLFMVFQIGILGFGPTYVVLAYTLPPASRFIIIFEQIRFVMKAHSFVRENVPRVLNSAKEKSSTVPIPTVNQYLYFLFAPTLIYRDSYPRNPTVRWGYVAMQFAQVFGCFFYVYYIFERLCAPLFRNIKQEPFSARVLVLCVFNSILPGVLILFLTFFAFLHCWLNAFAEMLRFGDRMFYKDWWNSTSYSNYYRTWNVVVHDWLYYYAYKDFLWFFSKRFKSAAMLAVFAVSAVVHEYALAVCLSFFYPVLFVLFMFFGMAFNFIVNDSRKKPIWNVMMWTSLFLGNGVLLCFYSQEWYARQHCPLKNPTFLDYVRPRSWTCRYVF
In words: Inhibition of African green monkey SOAT1 isolated from CHO cell microsomes assessed as decrease in [14C]CE synthesis from [1-14C]oleoyl-CoA after 5 mins.

The species named for data set [4] is Chlorocebus aethiops. The experiment in a line: Selectivity index, ratio of IC50 for African green monkey SOAT1 expressed in CHO cells to IC50 for African green monkey SOAT2 expressed in CHO cells. It is filed as cell-based. The method, boiled down:
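Monolayers of SOAT1- or SOAT2-CHO cells (≥80% confluent, overnight recovery) got CH3OH compound stocks (0–1 mg/mL) plus [14C]oleic acid (1 nmol, 1.85 kBq) for 6 h at 37 °C. Cells were SDS-lysed and Bligh–Dyer extracted, and [14C]CE was quantified by TLC radioimaging as percent of control. IC50s came from triplicate experiments, mean ± SD. SI = log(IC50 SOAT1/IC50 SOAT2).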

The species entered for data set [5] is Chlorocebus aethiops. The experiment in a line: Selectivity index, ratio of IC50 for African green monkey SOAT1 isolated from CHO cell microsomes to IC50 for African green monkey SOAT2 isolated from CHO cell microsomes. In a few lines: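 Microsomes were made by homogenizing SOAT1- or SOAT2-CHO cells in sucrose/KCl/KH2PO4/EDTA buffer (pH 7.2) and pelleting at 100,000 × g, 1 h, 4 °C. They were incubated with fatty-acid-free BSA and compound in methanol, and the reaction was started with [1-14C]oleoyl-CoA for 5 min at 37 °C. It was stopped with CHCl3:MeOH 2:1, and [14C]CE was measured by TLC radioimaging. Values are mean ± SD, n = 3. SI = log(IC50 SOAT1/IC50 SOAT2).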

The subject of data set [6] is CHO. In words: Effect on phospholipid synthesis in CHO cells expressing African green monkey SOAT1 up to 21 to 23 uM. It is filed as ADME, cell-based, Cricetulus griseus. Particulars: chinese hamster. The method, boiled down:
(§1)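 SOAT1- or SOAT2-expressing CHO cells were grown in Ham's F-12 with MEM vitamins, geneticin (300 μg/mL) and 10% heat-inactivated FBS at 37 °C, 5% CO2. Cells were seeded at 1.25 × 10⁵/well, recovered overnight, and used at ≥80% confluence. Compound stocks in CH3OH (0–1 mg/mL) were added with [14C]oleic acid (1 nmol) for 6 h. Lipids were Bligh–Dyer extracted, and [14C]PL was resolved by TLC and imaged.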

Data set [7] has as its target T1, Sterol O-acyltransferase 1. The experiment in a line: Inhibition of African green monkey SOAT1 expressed in CHO cells assessed as decrease in [14C]CE synthesis from [14C]oleic acid after 6 hrs. It is filed as cell-based.
In data set [8] the test system is CHO. The experiment in a line: Effect on phospholipid synthesis in CHO cells expressing African green monkey SOAT2 up to 21 to 23 uM. The note with it: chinese hamster. It is filed as ADME, cell-based, Cricetulus griseus. The method, boiled down: as §1
The target of data set [9] is T2, Sterol O-acyltransferase 2 (Chlorocebus aethiops, UniProt O77759).
T2 sequence (O77759 whole entry): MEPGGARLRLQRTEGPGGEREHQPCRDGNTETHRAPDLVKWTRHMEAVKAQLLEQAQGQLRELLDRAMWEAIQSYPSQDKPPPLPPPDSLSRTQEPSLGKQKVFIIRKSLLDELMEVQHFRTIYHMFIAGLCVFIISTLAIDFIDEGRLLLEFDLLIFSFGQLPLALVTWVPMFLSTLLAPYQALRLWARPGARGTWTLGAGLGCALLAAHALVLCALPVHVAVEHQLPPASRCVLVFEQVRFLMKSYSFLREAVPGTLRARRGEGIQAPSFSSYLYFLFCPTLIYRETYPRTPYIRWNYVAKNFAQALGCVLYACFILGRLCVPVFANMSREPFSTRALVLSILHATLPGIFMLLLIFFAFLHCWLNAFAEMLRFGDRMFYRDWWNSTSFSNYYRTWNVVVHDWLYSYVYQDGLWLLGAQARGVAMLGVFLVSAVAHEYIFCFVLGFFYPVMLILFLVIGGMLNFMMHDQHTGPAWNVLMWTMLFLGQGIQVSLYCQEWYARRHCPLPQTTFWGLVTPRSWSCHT
In words: Inhibition of African green monkey SOAT2 expressed in CHO cells assessed as decrease in [14C]CE synthesis from [14C]oleic acid after 6 hrs. It is filed as cell-based.

In data set [10] the target is T2, Sterol O-acyltransferase 2. In words: Inhibition of African green monkey SOAT2 isolated from CHO cell microsomes assessed as decrease in [14C]CE synthesis from [1-14C]oleoyl-CoA after 5 mins.

With `CCC(=O)[C@H](C[C@H](C)C(Cl)(Cl)Cl)NC(=O)/C=C/[C@H](C)C(Cl)(Cl)Cl`, the Activity result in [1], in data set [2], in data set [6] and in data set [8] was “Non-Toxic” each time. The IC50 in data set [3] was determined as 1000 nM; in [7] it was 1200 nM; in data set [9] it was 2400 nM; in [10], 3200 nM. The -log(RatioIC50) was 0.3 in data set [4] and 0.51 in data set [5].
`CCC(=O)[C@H](C[C@H](C)C(Cl)(Cl)Cl)NC(=O)[C@H](C[C@H](C)C(Cl)(Cl)Cl)N(C)C`: the Activity result in [1], in data set [2], in [6] and in data set [8] was “Non-Toxic” each time. Also, the IC50 in data set [3] is 230 nM; in data set [7], 780 nM; in data set [9], 2800 nM; in data set [10] it was 860 nM. For the same compound, the -log(RatioIC50) in [4] is 0.56; in data set [5], 0.57.
In the case of `C[C@@H](C[C@H]1C(=O)N(C)[C@@H](C[C@H](C)C(Cl)(Cl)Cl)C(=O)N1C)C(Cl)(Cl)Cl`, the Activity entry in data set [1], in data set [2], in data set [6] and in data set [8] was “Non-Toxic” throughout. Moreover, the IC50 in data set [3] was found to be 2100 nM; in data set [7], 5200 nM; in data set [9] it was 4200 nM; in [10] it was 5300 nM. For the same compound, the log(RatioIC50) in [4] worked out at 0.092. Moreover, in data set [5], the -log(RatioIC50) turned out to be 0.4.
